Experimental data: ChEMBL document CHEMBL3045256, “Design, synthesis, structure, and acaricidal/insecticidal activity of novel spirocyclic tetronic acid derivatives containing an oxalyl moiety” (2011)

Key:
Format in all cases: functional
Tetranychus cinnabarinus [1] = assay: Acaricidal activity against larvae of Tetranychus cinnabarinus (carmine spider mite) in sieva bean leaves assessed as mortality at 10 mg/kg at 25 +/-1 degC treated for 3 secs measured after 4 days; conditions: 96 h
Ostrinia nubilalis = assay: Stomach toxicity against third-instar larval stage of Ostrinia nubilalis (European corn borer) in corn leaves assessed as mortality at 600 mg/kg at 25 +/-1 degC treated for 3-5 secs before larval infestation after 4 days by leaf-dip method; conditions: 96 h
In short: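 Corn leaf disks (about 5 cm) were dipped for 3–5 s and air-dried. Each disk was placed in a 7 cm glass vessel with 10 third-instar corn borer larvae. Percentage mortality was scored 4 days after treatment. Controls were acetone-treated leaves. Run at 25 ± 1 °C.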

Tetranychus cinnabarinus [2] = assay: Acaricidal activity against eggs of Tetranychus cinnabarinus (carmine spider mite) in sieva bean leaves assessed as mortality at 2.5 mg/kg at 25 +/-1 degC treated for 3 secs measured after 4 days; conditions: 96 h
Tetranychus cinnabarinus [3] = assay: Acaricidal activity against eggs of Tetranychus cinnabarinus (carmine spider mite) in sieva bean leaves assessed as mortality at 5 mg/kg at 25 +/-1 degC treated for 3 secs measured after 4 days; conditions: 96 h
Helicoverpa armigera = assay: Stomach toxicity against third-instar larval stage of Helicoverpa armigerain compound-pretreated corn leaves assessed as mortality at 600 mg/kg at 25 +/-1 degC after 4 days by leaf-dip method
In short: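 Leaf-dip assay on cotton bollworm. Corn leaves were dipped in test solution and air-dried. The treated pieces were placed individually into 24-hole boxes. Run at 25 ± 1 °C.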

Mythimna separata [4] = assay: Stomach toxicity against fourth-instar larval stage of Mythimna separata (Oriental armyworm) in compound-pretreated corn leaves assessed as mortality at 600 mg/kg at 25 +/-1 degC after 4 days
In short: (§1)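 Foliar application to oriental armyworm. Single corn leaves were laid on moistened filter paper in Petri dishes. Bioassays were run at 25 ± 1 °C.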

Tetranychus cinnabarinus [5] = assay: Acaricidal activity against larvae of Tetranychus cinnabarinus (carmine spider mite) in sieva bean leaves assessed as mortality at 5 mg/kg at 25 +/-1 degC treated for 3 secs measured after 4 days; conditions: 96 h
Tetranychus cinnabarinus [6] = assay: Acaricidal activity against eggs of Tetranychus cinnabarinus (carmine spider mite) in sieva bean leaves assessed as mortality at 1 mg/kg at 25 +/-1 degC treated for 3 secs measured after 4 days; conditions: 96 h
Tetranychus cinnabarinus [7] = assay: Acaricidal activity against larvae of Tetranychus cinnabarinus (carmine spider mite) in sieva bean leaves assessed as mortality at 2.5 mg/kg at 25 +/-1 degC treated for 3 secs measured after 4 days; conditions: 96 h
Tetranychus cinnabarinus [8] = assay: Acaricidal activity against eggs of Tetranychus cinnabarinus (carmine spider mite) in sieva bean leaves assessed as mortality at 0.25 mg/kg at 25 +/-1 degC treated for 3 secs measured after 4 days; conditions: 96 h
Tetranychus cinnabarinus [9] = assay: Acaricidal activity against eggs of Tetranychus cinnabarinus (carmine spider mite) in sieva bean leaves assessed as mortality at 0.5 mg/kg at 25 +/-1 degC treated for 3 secs measured after 4 days; conditions: 96 h
Plutella xylostella = assay: Stomach toxicity against third-instar larval stage of Plutella xylostella (diamondback moth) in cabbage leaves assessed as mortality at 200 mg/kg at 25 +/-1 degC treated for 3 secs before larval infestation after 4 days by leaf-dip method; conditions: 96 h
In short: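 Cabbage leaf disks (6 cm × 2 cm) were dipped in test solution for 3 s and air-dried. Each disk was placed in a glass tube and given seven third-instar diamondback moth larvae. Percentage mortality was scored after 4 days. Controls were water and dimethylformamide. Each treatment was done three times at 25 ± 1 °C.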

Tetranychus cinnabarinus [10] = assay: Acaricidal activity against larvae of Tetranychus cinnabarinus (carmine spider mite) in sieva bean leaves assessed as mortality at 1 mg/kg at 25 +/-1 degC treated for 3 secs measured after 4 days; conditions: 96 h
Tetranychus cinnabarinus [11] = assay: Acaricidal activity against larvae of Tetranychus cinnabarinus (carmine spider mite) in sieva bean leaves assessed as mortality at 0.5 mg/kg at 25 +/-1 degC treated for 3 secs measured after 4 days; conditions: 96 h
Tetranychus cinnabarinus [12] = assay: Acaricidal activity against eggs of Tetranychus cinnabarinus (carmine spider mite) in sieva bean leaves assessed as mortality at 0.05 mg/kg at 25 +/-1 degC treated for 3 secs measured after 4 days; conditions: 96 h
Mythimna separata [13] = assay: Stomach toxicity against fourth-instar larval stage of Mythimna separata (Oriental armyworm) in compound-pretreated corn leaves assessed as mortality at 50 mg/kg at 25 +/-1 degC after 4 days; in short: as §1
Mythimna separata [14] = assay: Stomach toxicity against fourth-instar larval stage of Mythimna separata (Oriental armyworm) in compound-pretreated corn leaves assessed as mortality at 100 mg/kg at 25 +/-1 degC after 4 days; in short: as §1
Tetranychus cinnabarinus [15] = assay: Acaricidal activity against eggs of Tetranychus cinnabarinus (carmine spider mite) in sieva bean leaves assessed as mortality at 25 +/-1 degC treated for 3 secs measured after 4 days
Tetranychus cinnabarinus [16] = assay: Toxicity ratio of spiromesifen LC50 to compound LC50 for eggs of Tetranychus cinnabarinus (carmine spider mite) treated for 3 secs measured after 4 days
Tetranychus cinnabarinus [17] = assay: Acaricidal activity against eggs of Tetranychus cinnabarinus (carmine spider mite) in sieva bean leaves assessed as mortality at 0.1 mg/kg at 25 +/-1 degC treated for 3 secs measured after 4 days; conditions: 96 h

| Structure (SMILES) | mortality at 10 mg/kg (Tetranychus cinnabarinus [1]) | mortality at 600 mg/kg (Ostrinia nubilalis) | mortality at 2.5 mg/kg (Tetranychus cinnabarinus [2]) | mortality at 5 mg/kg (Tetranychus cinnabarinus [3]) | mortality at 600 mg/kg (Helicoverpa armigera) | mortality at 600 mg/kg (Mythimna separata [4]) | mortality at 5 mg/kg (Tetranychus cinnabarinus [5]) | mortality at 1 mg/kg (Tetranychus cinnabarinus [6]) | mortality at 2.5 mg/kg (Tetranychus cinnabarinus [7]) | mortality at 0.25 mg/kg (Tetranychus cinnabarinus [8]) | mortality at 0.5 mg/kg (Tetranychus cinnabarinus [9]) | mortality at 200 mg/kg (Plutella xylostella) | mortality at 1 mg/kg (Tetranychus cinnabarinus [10]) | mortality at 0.5 mg/kg (Tetranychus cinnabarinus [11]) | mortality at 0.05 mg/kg (Tetranychus cinnabarinus [12]) | mortality at 50 mg/kg (Mythimna separata [13]) | mortality at 100 mg/kg (Mythimna separata [14]) | LC50 (Tetranychus cinnabarinus [15]) | RatioLC50 (Tetranychus cinnabarinus [16]) | mortality at 0.1 mg/kg (Tetranychus cinnabarinus [17]) |
| --- | --- | --- | --- | --- | --- | --- | --- | --- | --- | --- | --- | --- | --- | --- | --- | --- | --- | --- | --- | --- |
| Cc1cc(C)c(C2=C(OC(=O)C(=O)N3CCCC3)C3(CCCC3)OC2=O)c(C)c1 | 40% | 30% | 30% | 70% | 30% | 40% | 0% | – | – | – | – | – | – | – | – | – | – | – | – | – |
| Cc1cc(C)c(C2=C(OC(=O)C(=O)N(C)c3ccccc3)C3(CCCC3)OC2=O)c(C)c1 | 80% | 30% | 100% | 100% | 50% | 80% | 70% | 100% | 40% | 50% | 100% | 70% | 0% | – | – | – | – | – | – | – |
| CCN(C(=O)C(=O)OC1=C(c2c(C)cc(C)cc2C)C(=O)OC12CCCC2)c1ccccc1 | 100% | 40% | 100% | 100% | 40% | 40% | 100% | 90% | 90% | 30% | 50% | – | 80% | 60% | – | – | – | – | – | – |
| CCN(C(=O)C(=O)OC1=C(c2c(C)cc(C)cc2C)C(=O)OC12CCCC2)c1ccc(C)cc1C | 100% | 20% | 90% | 100% | 20% | 30% | 100% | 70% | 90% | – | 30% | – | 60% | 20% | – | – | – | – | – | – |
| CCN(C(=O)C(=O)OC1=C(c2c(C)cc(C)cc2C)C(=O)OC12CCCC2)c1ccc(Br)cc1 | 100% | 40% | 100% | 100% | 30% | 80% | 100% | 90% | 100% | 40% | 60% | – | 90% | 50% | – | – | – | – | – | – |
| CCN(C(=O)C(=O)OC1=C(c2c(C)cc(C)cc2C)C(=O)OC12CCCC2)c1ccc(C(F)(F)F)cc1 | 100% | 30% | 90% | 100% | 10% | 50% | 100% | 90% | 80% | 60% | 80% | – | 50% | 40% | – | – | – | – | – | – |
| CCOC(=O)C(=O)OC1=C(c2c(C)cc(C)cc2C)C(=O)OC12CCCC2 | 50% | 20% | – | 20% | 10% | 80% | 0% | – | – | – | – | 70% | – | – | – | – | – | – | – | – |
| Cc1cc(C)c(C2=C(OC(=O)CC(C)(C)C)C3(CCCC3)OC2=O)c(C)c1 [SPIROMESIFEN] | 100% | 60% | 100% | 100% | 50% | – | 100% | 90% | 100% | 60% | 90% | 70% | 90% | 90% | 0% | 60% | 100% | 0.1567 mg/kg | 1 | 20% |
